# Where “and” joins values, the source holds several entries; their conditions need not be identical. Equal entries are not always repeated.
# Assays:
# Dcs1p WT (H268N) [1] = target: T1, Dcs1p WT (H268N) (Saccharomyces cerevisiae, UniProt Q06151, H268N); test: Methyl NMR spectra, formation of asymmetric conformation; design: species or system S. cerevisiae
# WT Dcs1p = test: 31P NMR degradation; assay type: biochemical, S. cerevisiae
# Method in brief: (§1)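 Recombinant S. cerevisiae Dcs1p, expressed in E. coli BL21(DE3) codon plus and purified by Ni-NTA, TEV tag cleavage and size exclusion into 25 mM Hepes pH 8.0, 25 mM NaCl made in 100% D2O. 0.5 mM m7GpppG mixed with 50 nM enzyme at 27°C. Successive 31P spectra recorded over several hours, following substrate conversion to m7GMP and GDP.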
# DcpS = settings: cited from earlier work
# Dcs1p K126A [2] = test: Longitudinal exchange NMR, domain flipping motions; design: species or system S. cerevisiae
# Dcs1p WT (H268N) [3] = target: T1, Dcs1p WT (H268N); test: Longitudinal exchange NMR, domain flipping motions; design: species or system S. cerevisiae
# Method in brief: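 Methyl-TROSY longitudinal exchange spectra recorded with m7GpppG at 1:1, 1:2.5, 1:5 and 1:20 molar ratios. Mixing times 3–1000 ms. Rates fitted from auto- and cross-peak intensities versus mixing time.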
# Dcs1p K126A (H268N) [4] = target: T2, Dcs1p K126A (H268N) (Saccharomyces cerevisiae, UniProt Q06151, H268N/K126A); test: ITC; assay type: binding, S. cerevisiae
# Method in brief: (§2)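 Recombinant yeast Dcs1p carrying H268N, full length or C-terminal domain, purified by Ni-NTA, TEV cleavage and size exclusion. ITC at 25°C: m7GpppG or m7GMP injected into 0.5 mM enzyme solution.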
# Dcs1p K126A [5] = test: 31P NMR degradation; assay type: biochemical, S. cerevisiae; settings: high substrate excess
# Dcs1p WT (H268N) [6] = target: T1, Dcs1p WT (H268N); test: NMR titration; design: species or system S. cerevisiae; settings: Kd open site (second binding event), determined using NMR
# Method in brief: (§3)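 Deuterated, Ile/Met methyl-labelled Dcs1p (H268N), 0.25 mM dimer in D2O buffer pH 8.0 at 27°C. Methyl-TROSY spectra recorded during stepwise m7GpppG addition, up to 20 molar equivalents (5 mM). Peak positions and intensities from all titration points fitted simultaneously to a sequential two-site binding model. Kd given as mean ± s.d. from Monte Carlo simulations varying data within their errors.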
# Dcs1p Y94A = test: 31P NMR degradation; assay type: biochemical, S. cerevisiae; settings: Y94A enzyme; 31P NMR time series, 14 h
# Method in brief: as §1
# Dcs1p K126A (H268N) [7] = target: T2, Dcs1p K126A (H268N); test: NMR titration; design: species or system S. cerevisiae; settings: Kd open site (second binding event), determined using NMR
# Method in brief: as §3
# [8] = target: Dcs1p WT (H268N), full length (Saccharomyces cerevisiae, UniProt Q06151, H268N); test: ITC; assay type: binding, S. cerevisiae
# Method in brief: as §2
# Chain of Dcs1p WT (H268N), full length (Q06151 whole entry H268N): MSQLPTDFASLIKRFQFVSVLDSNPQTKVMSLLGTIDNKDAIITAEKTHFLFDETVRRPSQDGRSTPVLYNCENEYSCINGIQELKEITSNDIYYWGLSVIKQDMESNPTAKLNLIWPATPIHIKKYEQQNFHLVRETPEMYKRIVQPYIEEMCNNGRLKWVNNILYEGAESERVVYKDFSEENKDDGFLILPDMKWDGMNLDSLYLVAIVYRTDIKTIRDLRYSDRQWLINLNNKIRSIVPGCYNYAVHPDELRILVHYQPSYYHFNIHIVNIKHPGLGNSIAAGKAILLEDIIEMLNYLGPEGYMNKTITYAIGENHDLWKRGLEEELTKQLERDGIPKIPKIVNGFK
# T1 sequence (Q06151 whole entry H268N): as above
# T2 sequence (Q06151 whole entry K126A/H268N, the tested form may be a part): as the sequence (Q06151 whole entry H268N) above, with K126A counted along it
smiles,measurement,setting,value
Nc1nc2c(ncn2[C@@H]2O[C@H](COP(=O)(O)OP(=O)(O)OP(=O)(O)OC[C@H]3O[C@@H](n4cnc5c(=O)[nH]c(N)nc54)[C@H](O)[C@@H]3O)[C@@H](O)[C@H]2O)c(=O)[nH]1 [GpppG],formation of asymmetric conformation,Dcs1p WT (H268N) [1],observed no resonances corresponding to the asymmetric conformation
same,enzymatic turnover / hydrolysis,"WT Dcs1p; WT enzyme, 31P NMR time series, 14 h",did not detect enzymatic turnover
"C[n+]1cn([C@@H]2O[C@H](COP(=O)(O)OP(=O)(O)O)[C@@H](O)[C@H]2O)c2nc(N)[nH]c(=O)c21 [m^7GDP, 7-methylguanosine diphosphate]",hydrolysis,DcpS,not hydrolysed efficiently
C[n+]1cn([C@@H]2O[C@H](COP(=O)([O-])OP(=O)(O)OP(=O)(O)OC[C@H]3O[C@@H](n4cnc5c(=O)[nH]c(N)nc54)[C@H](O)[C@@H]3O)[C@@H](O)[C@H]2O)c2nc(N)[nH]c(=O)c21 [m7GpppG],Flipping rate,"Dcs1p K126A [2]; K126A (H268N), under high and low substrate excess",< 1 Hz under high and low substrate excess
same,domain flipping rate,"Dcs1p K126A [2]; K126A, substrate excess, based on detection limit of the experiment",less than 1 s^−1
same,domain flipping (exchange) rate,"Dcs1p WT (H268N) [3]; 20-fold excess of substrate over dimeric enzyme, inactive H268N",35.4 (± 4.8) s^−1 and 35.4 s^−1
same,Flipping rate,Dcs1p WT (H268N) [3]; low substrate excess,8 Hz
same,Kd,Dcs1p K126A (H268N) [4],0.24 µM
same,Turnover rate (kcat),Dcs1p K126A [5],0.48 s^−1 under high substrate excess
same,Turnover rate (kcat),"WT Dcs1p; high substrate excess, 0.5 mM substrate, 50 nM enzyme, 27°C",0.27 s^−1 under high substrate excess
same,Kd,Dcs1p WT (H268N) [6],105 µM
same,enzymatic turnover / hydrolysis,Dcs1p Y94A,did not detect enzymatic turnover
same,Kd,Dcs1p K126A (H268N) [7],196 µM
"C[n+]1cn([C@@H]2O[C@H](COP(=O)([O-])O)[C@@H](O)[C@H]2O)c2nc(N)[nH]c(=O)c21 [m7GMP, m^7G monophosphate]",formation of asymmetric conformation,Dcs1p WT (H268N) [1],preserves the asymmetric form of the complex
same,Kd,"[8]; Kd (single-step binding, closed binding site), ITC, DcpS H268N",1.1 ± 0.6 µM
same,factor weaker interaction with closed binding site than the substrate,[8]; product vs substrate,4
same,"interaction with the second, open binding site",[8]; using ITC and NMR,not able to detect an interaction

# — paper PMC4544744 (Nature chemical biology, 2015)
